This is an account of results in PMC9398548 (European journal of pharmaceutical sciences : official …, 2020).

Like-named read-outs stand apart in the source and are kept apart here. A value given as a limit tells only on which side of the number the result lay.

The subject of test [1] is human colon cancer HT-29 cells. Conditions: read-out: antiproliferative IC50, HT-29 cells; ref Bonnet et al., 2014; cited from earlier work.
Test [2] relates to human prostate cancer PC-3 cells. Conditions: read-out: antiproliferative IC50, PC-3 cells; ref Bonnet et al., 2014; cited from earlier work.
Test [3] deals with murine leukemia P-388 cells. Conditions: read-out: antiproliferative IC50, P-388 cells; ref Bonnet et al., 2014; cited from earlier work.
For another test, the system named is CEM cells. Nature of the test: MTT cytotoxicity assay in CEM cells. In kind it is cell-based. Conditions: read-out: CEM- IC50, 48 h, Mean±SD, n=3. The procedure, abridged:
(§1)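 Cells were grown in suspension in RPMI 1640 with 10% FBS and penicillin/streptomycin/amphotericin B at 37 °C under 5% CO2. They were seeded at ~5×10^3 cells/well, kept overnight, then exposed to test compounds diluted in DMSO for 48 h. Cells were pelleted (300 g, 4 °C, 5 min) and washed twice in phosphate buffer. MTT (5 mg/ml stock) was added for 4 h at 37 °C, formazan dissolved in DMSO, and A570 read. Triplicate; IC50 given as mean±SD.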

In another test the test system is K562 cells. Nature of the test: MTT cytotoxicity assay in K562 cells. Conditions: read-out: K562- IC50. In kind it is cell-based. The method in brief:
as §1

A further test has as its target T1, HDAC8 (Homo sapiens, UniProt Q9BY41).
T1 sequence (Q9BY41 1-377): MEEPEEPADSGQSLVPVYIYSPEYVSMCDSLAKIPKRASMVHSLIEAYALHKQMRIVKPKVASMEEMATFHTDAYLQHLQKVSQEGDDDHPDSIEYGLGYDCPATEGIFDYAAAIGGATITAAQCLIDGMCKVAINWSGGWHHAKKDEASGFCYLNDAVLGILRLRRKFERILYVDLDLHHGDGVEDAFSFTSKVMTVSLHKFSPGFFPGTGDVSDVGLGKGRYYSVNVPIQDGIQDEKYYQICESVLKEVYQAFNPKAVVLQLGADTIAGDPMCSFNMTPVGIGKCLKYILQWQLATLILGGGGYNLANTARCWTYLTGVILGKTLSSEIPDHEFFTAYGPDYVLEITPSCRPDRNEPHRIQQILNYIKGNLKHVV
Briefly: HDAC enzyme activity assay, HDAC8. Conditions: for HDAC-8 relative enzyme activity: primary screening at 50 μM. In kind it is biochemical. The method in brief: (§2)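 Enzymes were recombinant: HDAC8, and the codon-optimised human HDAC4 catalytic domain (pET14b). Serial inhibitor dilutions in 25 mM Tris-HCl, 75 mM KCl, 0.001% Pluronic F-127, pH 8.0 were pre-incubated with enzyme for 1 h at 30 °C. Reaction ran 60 min at 30 °C with 20 μM Boc-Lys(trifluoroacetyl)-AMC and was stopped with 1.7 μM SATFMK. Trypsin (0.4 mg/ml) released AMC; fluorescence read at Ex 350/Em 450 nm. Triplicate; IC50 from dose-response curves.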

A further test has as its target HDAC4 (Homo sapiens, UniProt P56524). Nature of the test: HDAC enzyme activity assay, HDAC4. The format is biochemical. The procedure, abridged:
as §2

Another test has as its target T2, HDAC6 (Homo sapiens, UniProt Q9UBN7).
T2 sequence (Q9UBN7 1-1215): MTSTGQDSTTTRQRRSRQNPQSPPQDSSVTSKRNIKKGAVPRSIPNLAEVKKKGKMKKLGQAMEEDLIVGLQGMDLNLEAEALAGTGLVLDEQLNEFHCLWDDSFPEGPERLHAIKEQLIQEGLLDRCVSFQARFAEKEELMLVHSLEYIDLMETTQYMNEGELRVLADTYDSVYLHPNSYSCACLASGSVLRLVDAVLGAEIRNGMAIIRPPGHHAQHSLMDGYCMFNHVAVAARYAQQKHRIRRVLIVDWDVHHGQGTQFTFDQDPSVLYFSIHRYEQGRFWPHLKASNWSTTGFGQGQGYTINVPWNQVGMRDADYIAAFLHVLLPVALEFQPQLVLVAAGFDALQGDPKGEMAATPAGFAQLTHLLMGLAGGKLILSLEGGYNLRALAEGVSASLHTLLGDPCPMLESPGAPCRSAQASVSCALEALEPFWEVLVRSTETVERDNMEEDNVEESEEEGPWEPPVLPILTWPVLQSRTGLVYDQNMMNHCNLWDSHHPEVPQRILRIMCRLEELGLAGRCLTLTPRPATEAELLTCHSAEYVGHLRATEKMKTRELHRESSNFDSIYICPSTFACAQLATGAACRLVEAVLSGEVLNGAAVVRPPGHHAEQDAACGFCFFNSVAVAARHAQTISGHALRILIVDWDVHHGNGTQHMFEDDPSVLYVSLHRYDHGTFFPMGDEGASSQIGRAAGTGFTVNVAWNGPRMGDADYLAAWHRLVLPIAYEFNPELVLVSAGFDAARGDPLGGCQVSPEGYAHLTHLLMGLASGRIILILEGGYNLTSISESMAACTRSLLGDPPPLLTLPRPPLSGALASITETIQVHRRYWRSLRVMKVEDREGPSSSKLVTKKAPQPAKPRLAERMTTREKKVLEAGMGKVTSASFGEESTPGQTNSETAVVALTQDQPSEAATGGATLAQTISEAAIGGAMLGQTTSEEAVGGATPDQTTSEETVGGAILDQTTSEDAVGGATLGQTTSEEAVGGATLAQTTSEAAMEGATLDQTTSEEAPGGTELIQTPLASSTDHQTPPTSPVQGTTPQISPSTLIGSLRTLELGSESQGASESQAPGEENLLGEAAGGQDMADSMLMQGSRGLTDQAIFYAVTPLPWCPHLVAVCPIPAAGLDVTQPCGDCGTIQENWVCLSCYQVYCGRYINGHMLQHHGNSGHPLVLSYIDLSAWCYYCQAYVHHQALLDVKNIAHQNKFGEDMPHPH
Nature of the test: HDAC enzyme activity assay, HDAC6. The format is biochemical.

The target in a further test is HDAC1 (Homo sapiens, UniProt Q13547). Briefly: HDAC enzyme activity assay, HDAC1. The format is biochemical.
[4] abbreviates: read-out: HDAC8 IC50, Means ±SD, n=3.
[5] abbreviates: read-out: HDAC4 IC50, Means ±SD, n=3.
[6] abbreviates: read-out: HDAC6 IC50, Means ±SD, n=3.
The mark [7] stands for this setting: read-out: HDAC1 IC50, Means ±SD, n=3.

HDAC4, sequence (P56524 655-1084 limits assumed): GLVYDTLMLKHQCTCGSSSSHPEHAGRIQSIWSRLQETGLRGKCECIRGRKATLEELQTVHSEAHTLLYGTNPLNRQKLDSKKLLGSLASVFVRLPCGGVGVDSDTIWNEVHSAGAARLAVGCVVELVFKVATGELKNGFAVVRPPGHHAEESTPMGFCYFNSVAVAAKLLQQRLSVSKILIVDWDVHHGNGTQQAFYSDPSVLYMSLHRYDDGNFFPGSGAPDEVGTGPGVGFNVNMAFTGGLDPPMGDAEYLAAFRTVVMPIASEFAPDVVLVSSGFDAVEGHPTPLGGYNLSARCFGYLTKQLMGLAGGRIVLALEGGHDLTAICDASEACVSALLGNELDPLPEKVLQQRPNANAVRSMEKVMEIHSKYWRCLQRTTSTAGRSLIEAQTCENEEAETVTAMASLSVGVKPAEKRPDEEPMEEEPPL
HDAC1, sequence (Q13547 whole entry, species assumed): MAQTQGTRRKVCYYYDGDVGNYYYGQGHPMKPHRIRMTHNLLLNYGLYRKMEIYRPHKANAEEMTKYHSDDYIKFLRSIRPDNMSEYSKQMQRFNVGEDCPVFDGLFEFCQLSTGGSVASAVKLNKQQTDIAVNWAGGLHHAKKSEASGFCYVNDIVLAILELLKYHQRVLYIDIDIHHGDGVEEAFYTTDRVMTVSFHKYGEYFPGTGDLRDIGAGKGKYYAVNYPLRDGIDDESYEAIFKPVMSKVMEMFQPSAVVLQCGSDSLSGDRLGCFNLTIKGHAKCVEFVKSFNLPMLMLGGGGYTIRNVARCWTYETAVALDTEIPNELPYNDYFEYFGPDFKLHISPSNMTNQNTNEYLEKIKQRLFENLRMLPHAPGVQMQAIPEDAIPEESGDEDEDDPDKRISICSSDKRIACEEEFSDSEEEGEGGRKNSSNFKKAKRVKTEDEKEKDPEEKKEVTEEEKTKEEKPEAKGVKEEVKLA

Consider `O=C1C[C@@H]2/C(=C(O)\C=C\c3ccccc3)C(=O)C=C[C@@H]2O1` [(+)-Cryptocaryone], for which the figures for the 50% inhibitory concentration (IC50) in [1], in test [2] and in test [3] were 0.32 µM, 1.6 µM and 0.04 µM, respectively.

For the molecule `O=C(CN1C(=O)SC(=Cc2ccc(Br)cc2)C1=O)Nc1ccc(Cl)cc1C(F)(F)F` [Compound G1, 2-[5-(4-Bromobenzylidene)-2,4-dioxo-thiazolidin-3-yl]-N-(4-chloro-2-trifluromethylphenyl) acetamide], the IC50 is 25.1 ± 1.84 µM in the test with CEM cells; 24 ± 0.58 µM in the test with K562 cells (MTT, 48 h, Mean±SD, n=3); 20 ± 3 µM at HDAC8 (setting [4]); greater than 50 µM on HDAC4 (setting [5]); 16 ± 2 µM at HDAC6 (setting [6]); greater than 50 µM at HDAC1 (setting [7]). For the same molecule, the “HDAC-8 relative enzyme activity” value on HDAC8 was less than 50%.

On to `Cc1ccc(C=C2SC(=O)N(CC(=O)Nc3ccc(Cl)cc3C(F)(F)F)C2=O)cc1C` [Compound G3, N-(4-Chloro-2-trifluoromethylphenyl)-2-[5-(3,4-dimethylbenzylidene)-2,4-dioxothiazolidin-3-yl] acetamide], for which the IC50 was 25.9 ± 2.95 µM with CEM cells; 26.4 ± 3.07 µM in the test with K562 cells (MTT, 48 h, Mean±SD, n=3); 16 ± 2 µM on HDAC8 (setting [4]); greater than 50 µM on HDAC4 (setting [5]); 17 ± 2 µM on HDAC6 (setting [6]); greater than 50 µM on HDAC1 (setting [7]). Moreover, the “HDAC-8 relative enzyme activity” value at HDAC8 is less than 50%.

In the case of `Cc1ccc(C=C2SC(=O)N(CC(=O)Nc3ccc(Cl)cc3C(F)(F)F)C2=O)cc1` [Compound G11, N-(4-Chloro-2-trifluoromethylphenyl)-2-[5-(4-methylbenzylidene)-2,4-dioxothiazolidin-3-yl]acetamide], the IC50 with K562 cells (Homo sapiens, K562, 48 h) was 34.6 ± 3.57 µM; against HDAC8, 18 ± 2 µM; against HDAC4 it was greater than 50 µM; at HDAC6 it was 14 ± 3 µM; against HDAC1, 31 ± 1.1 µM. The “HDAC-8 relative enzyme activity” value on HDAC8 was less than 50%.

For `O=C(CN1C(=O)SC(=Cc2ccccc2)C1=O)Nc1ccc(Cl)cc1C(F)(F)F` [Compound G13, 2-[5-Benzylidene-2,4-dioxothiazolidin-3-yl]-N-(4-chloro-2-trifluoromethylphenyl)acetamide], the IC50 in the test on K562 cells (Homo sapiens, K562, 48 h) is 41.7 ± 3.9 µM; on HDAC8 it was 11 ± 1 µM; at HDAC4, greater than 50 µM; against HDAC6, 42 µM; against HDAC1 it was greater than 50 µM. Besides, at HDAC8, the “HDAC-8 relative enzyme activity” value is on record as less than 50%.
